Screening data from PubChem.
This is a sample that favours compounds with a hit; in the whole collection about 1.9% have one here.
NS3 helicase inh = blocks Hepatitis C virus NS3 helicase unwinding. AID 1800. NS3 helicase DNA unwinding, Cy5 molecular beacon fluorescence. inhibition, % at 10.9 µM. 290,000 compounds, 0.56% hits;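 active means inhibition above the mean of all tested compounds plus 3 SD, set per campaign, cut at about 35% in these data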;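 further: 0% = DMSO wells and 100% = thioflavine S control wells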
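System: Hepatitis C virus NS3 helicase domain fragment enzyme | Reagent: Annealed dual-labelled DNA beacon duplex, ATP-started | Compound dosing: 10.9 µM single point, 0.8% DMSO | Incubation: 1 h reaction at 25 °C, ATP-initiated | Technique: Cy5 fluorescence | Evaluation: Percent inhibition from t60/t0 fluorescence ratio | Benchmarks: Low DMSO, high thioflavine S at 110 µM | Replication: Singlicate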
GPR7 antag = human neuropeptides B/W receptor 1 antagonism. 290,000 compounds, 1.1% hits. GPR7-expressing cells, fluorescence antagonist assay. inhibition, % at 4.4 µM; in the data active means inhibition above about 16%, passing the limit was not always enough;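 further: cells stimulated with the agonist NPW; 0% = agonist with vehicle and 100% = vehicle without agonist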
HCV core dimer = HCV core protein dimerization inhibition. TR-FRET GST/Flag-core106 dimerization, 1536-well. 300,000 compounds, 0.33% hits. AID 1899. inhibition, % at 5 µM;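 active means inhibition above the mean of all tested compounds plus 3 SD, set per screening campaign, cut at about 45% in these data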
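Assay system – GST-tagged and Flag-tagged HCV core protein residues 1-106 · Quantity – core106 proteins, GST 13.5 nM and Flag 17 nM · Benchmarks – unlabelled core106 and no-GST-core106 wells · Read-out basis – percent inhibition of core106 dimerization signal · Detection – time-resolved FRET, ex 340 nm, em 617 and 671 nm · Schedule – 4 h at 22.5 °C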
pCIP destab = compounds decreasing mouse p/CIP protein stability. F442A p/CIP-EGFP cells, EGFP fluorescence, 16 h. decrease of EGFP signal, % at 10 µM. 290,000 compounds, 0.01% hits;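 active means EGFP signal decrease of at least 30% at 10 µM or well 3 SD below plate mean, unless failing retest; inactive means the rest, including hits failing retest or dose response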
FID counter = displaces DNA intercalator in HCV helicase counter-screen | inhibition, % at 7.9 µM | AID 1845 | DNA fluorescent intercalator displacement, fluorescence | 290,000 compounds, 0.17% hits; in the data active means inhibition above about 37%;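 further: 0% = vehicle and 100% = reference compound; higher means more ethidium bromide displaced from hairpin DNA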
GPR7 antag conf = human GPR7 antagonism, confirmation assay; inhibition, % at 4.4 µM; 2,400 compounds, 52% hits; GPR7-expressing cells, calcium fluorescence antagonist mode; shares compounds with GPR7 antag; AID 1952; in the data active means inhibition above about 24%;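 further: stimulated with the GPR7 agonist NPW; 0% = agonist plus vehicle and 100% = vehicle alone without agonist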
MCHR1 antagonist = antagonizes human MCHR1, a GPR7 antagonist counter-screen | shares compounds with GPR7 antag | 2,400 compounds, 62% hits | inhibition, % at 4.4 µM | MCHR1-expressing cells, fluorescence antagonist assay; in the data active means inhibition above about 22%;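 further: 0% = vehicle with agonist and 100% = vehicle without agonist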
* hit, by the source's call; . = no result shown.

SMILES	NS3 helicase inh	GPR7 antag	HCV core dimer	pCIP destab	FID counter	GPR7 antag conf	MCHR1 antagonist
CCC(C)N(C(=O)Cn1cnc2c1c(=O)n(C)c(=O)n2C)C1CCS(=O)(=O)C1 (configuration not stated)	.	.	4.2	.	.	.	.
CCOc1ccc(C(=O)/C=C/c2ccc(SC)cc2)cc1	-9.5	36.8*	-0.1	6.1	-7.7	41.4*	44.9*
C/C(CC(=O)Nc1cccc2c1CCCC2)=N\NC(=O)c1ccccc1N	5.0	24.5*	2.4	12.4	-13.2	14.8	6.5
O=C1CCCCCN1Sc1ccccc1	-6.6	25.5*	1.8	-8.4	-4.0	32.1*	88.2*
Cc1ccc(N(CC(=O)NCc2ccco2)C(=O)CCC(=O)Nc2nccs2)c(C)c1	-2.3	-1.1	2.6	3.3	-39.7	.	.
O=C(COC(=O)[C@H](Cc1ccccc1)NC(=O)c1cccs1)Nc1ccccc1C(F)(F)F	0.5	22.9*	6.8	-0.3	-21.4	39.0*	32.2*
CCCCC(O)(CCCC)C(=O)NN(C(=O)OC)c1ccc(C)cc1	21.4	23.3*	1.0	8.5	-20.0	8.7	10.0
O=C(Nc1ccc2cn[nH]c2c1)c1c(Cl)cccc1Cl	-3.3	4.8	2.1	2.2	-0.7	.	.
COc1cc2c(cc1CN1CCN(C(=O)c3cc(OC)c(OC)c(OC)c3)CC1)OCO2	2.7	-8.2	-5.7	-2.0	-13.6	.	.
O=C(Nc1ccccc1)Nc1cc([N+](=O)[O-])ccc1F	8.9	4.6	1.1	2.5	12.2	.	.
COc1ccc(N2CCN(c3oc(COc4ccccc4)nc3C#N)CC2)cc1	-11.1	43.6*	1.6	0.6	-15.4	48.6*	46.1*
Clc1ccccc1/C=C/c1ccnc2ccccc12	11.0	7.1	-4.8	6.1	-19.1	-5.6	13.3
COc1ccc(Oc2ccc(/C=C/C(=O)c3ccc(O)cc3)cc2[N+](=O)[O-])cc1	-9.1	26.5*	10.2	0.3	4.2	77.3*	86.5*
COc1cc2cc(CN(Cc3nnnn3Cc3ccco3)C3CCCCC3)c(=O)[nH]c2cc1OC	16.3	4.0	8.2	-8.4	-2.9	.	.
COCCN(C(=O)CCC(=O)Nc1ccccn1)C(C(=O)NC(C)C)c1ccc(C)cc1 (configuration not stated)	9.6	-14.1	-3.9	1.8	-32.0	.	.
Cc1ccc(CNC(=O)C2CC(c3cccc([N+](=O)[O-])c3)=NO2)cc1 (configuration not stated)	-10.2	31.9*	1.8	-21.1	-2.6	18.5	33.9*
O=c1c(Cc2ccccc2)c(O)ccn1C1CCCCCCC1	-3.9	-5.2	2.4	-12.6	-8.6	.	.
COc1ccc(NC(=S)N(Cc2ccc(C)cc2)Cc2ccccn2)cc1	-10.4	25.0*	3.4	-9.7	-8.0	-7.9	18.2
COc1cc(S(=O)(=O)Nc2ccc(Br)cc2)ccc1N	-14.6	-9.4	-3.9	0.5	1.8	.	.
O=C(CCCc1ccccc1)Nc1ccnn1C1CCN(Cc2ccccc2)CC1	-7.2	8.1	-12.6	0.5	20.3	.	.
Cc1cccc(NC(=O)CCc2ccc(C)o2)c1	1.5	-5.9	15.3	6.2	-7.8	.	.
CCCCn1c(N)c(N(Cc2ccccc2OC)C(=O)COc2ccc(F)cc2Cl)c(=O)[nH]c1=O	5.5	-5.3	12.2	5.6	-16.4	.	.
Cc1ccc([N+](=O)[O-])cc1NC(=O)Nc1cccc(F)c1	4.4	39.6*	.	-5.4	14.4	62.5*	64.7*
Cc1ccc(S(=O)(=O)Oc2ccc(/C=C3\C(=N)N4N=C(S(C)(=O)=O)SC4=NC3=O)cc2)cc1	-14.7	29.5*	26.1	-8.1	7.2	14.4	7.5
CCN(CC)CCNC(=O)c1ccc(NC(=O)C2CC(=O)N(c3ccc4c(c3)OCCO4)C2)cc1 (configuration not stated)	.	.	1.2	.	.	.	.
O=C(N/N=C/c1cccc(OC(=O)c2ccco2)c1)c1ccc(F)cc1	-6.3	21.6*	-2.8	-0.7	-20.1	16.3	23.4*
COc1cccc(C(c2nnnn2CCc2ccccc2)N2CCN(c3ccccc3)CC2)c1OC (configuration not stated)	-16.9	14.1	15.9	2.4	-31.2	.	.
COc1ccc(NC(=O)c2nnn(CC(=O)Nc3ccccc3OC)c2N)c(OC)c1	-8.6	-6.3	-1.9	-6.5	-17.6	.	.
COc1ccc(NC2CC(=O)N(C(C)C)C2=O)cc1 (configuration not stated)	10.7	23.6*	-2.1	-18.5	-4.7	-1.5	9.2
